Results: ChEMBL document CHEMBL1275567, “In vitro activity of TR-700, the antibacterial moiety of the prodrug TR-701, against linezolid-resistant strains” (2008)
In brackets after ≈: the same amount, converted by molar mass.

Key:
Type in all cases: functional
Mammaliicoccus sciuri = assay: Antimicrobial activity against linezolid-resistant Staphylococcus sciuri by broth microdilution method
Outline: (§1)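 MIC by CLSI broth microdilution for aerobically growing bacteria, in Mueller-Hinton II broth. Test organisms were recent clinical isolates from diverse geographic centers plus laboratory-derived oxazolidinone-resistant mutants. QC strains S. aureus ATCC 29213 and E. faecalis ATCC 29212 were included in each assay set to confirm proper assay performance.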

Enterococcus faecalis [1] = assay: Antimicrobial activity against linezolid-resistant Enterococcus faecalis 414 harboring G2576U mutation in peptidyl transferase centre by broth microdilution method; outline: as §1
Staphylococcus hominis = assay: Antimicrobial activity against linezolid-resistant Staphylococcus hominis by broth microdilution method; outline: as §1
Staphylococcus aureus [2] = assay: Antimicrobial activity against Staphylococcus aureus 1651 harboring G2576U mutation in peptidyl transferase centre by broth microdilution method; outline: as §1
Enterococcus faecalis [3] = assay: Antimicrobial activity against linezolid-resistant Enterococcus faecalis by broth microdilution method; outline: as §1
Staphylococcus aureus [4] = assay: Antimicrobial activity against linezolid-resistant Staphylococcus aureus 425 harboring G2447U in peptidyl transferase centre by broth microdilution method; outline: as §1
Staphylococcus aureus [5] = assay: Antimicrobial activity against linezolid-resistant Staphylococcus aureus 131-6952X harboring plasmid borne cfr gene by broth microdilution method; outline: as §1
Staphylococcus aureus [6] = assay: Antimicrobial activity against linezolid-resistant Staphylococcus aureus by broth microdilution method; outline: as §1
[7] = tested on: Staphylococcus epidermidis; assay: Antimicrobial activity against linezolid-resistant Staphylococcus epidermidis by broth microdilution method; outline: as §1
Enterococcus faecium [8] = assay: Antimicrobial activity against linezolid-resistant Enterococcus faecium by broth microdilution method; outline: as §1
Staphylococcus aureus [9] = assay: Antimicrobial activity against linezolid-resistant methicillin-resistant Staphylococcus aureus NRS121 harboring G2576U mutation in peptidyl transferase centre by broth microdilution method; outline: as §1
Staphylococcus aureus [10] = assay: Antimicrobial activity against linezolid-resistant Staphylococcus aureus 004-737X harboring plasmid borne cfr gene by broth microdilution method; outline: as §1
Staphylococcus aureus [11] = assay: Antimicrobial activity against linezolid-resistant methicillin-resistant Staphylococcus aureus NRS120 harboring G2576U mutation in peptidyl transferase centre by broth microdilution method
Enterococcus faecium [12] = assay: Antimicrobial activity against linezolid-resistant Enterococcus faecium 854 harboring G2576U mutation in peptidyl transferase centre by broth microdilution method; outline: as §1
Staphylococcus aureus [13] = assay: Antimicrobial activity against linezolid-resistant Staphylococcus aureus 480 harboring G2447U in peptidyl transferase centre by broth microdilution method; outline: as §1
Staphylococcus aureus [14] = assay: Antimicrobial activity against linezolid-resistant methicillin-resistant Staphylococcus aureus NRS127 by broth microdilution method; outline: as §1
Staphylococcus aureus [15] = assay: Antimicrobial activity against linezolid-resistant methicillin-resistant Staphylococcus aureus NRS271 harboring G2576U mutation in peptidyl transferase centre by broth microdilution method; outline: as §1
Staphylococcus aureus [16] = assay: Antimicrobial activity against linezolid-resistant Staphylococcus aureus 1652 harboring U2500A mutation in peptidyl transferase centre by broth microdilution method; outline: as §1
Staphylococcus aureus [17] = assay: Antimicrobial activity against linezolid-resistant Staphylococcus aureus CM/05 3067 harboring chromosomal cfr gene by broth microdilution method; outline: as §1
Staphylococcus aureus [18] = assay: Antimicrobial activity against linezolid-resistant methicillin-resistant Staphylococcus aureus NRS119 harboring G2576U mutation in peptidyl transferase centre by broth microdilution method; outline: as §1
Enterococcus faecalis [19] = assay: Antimicrobial activity against linezolid-resistant Enterococcus faecalis 413 harboring G2576U mutation in peptidyl transferase centre by broth microdilution method; outline: as §1
Enterococcus faecalis [20] = assay: Antimicrobial activity against linezolid-resistant Enterococcus faecalis 412 harboring G2576U mutation in peptidyl transferase centre by broth microdilution method; outline: as §1
Enterococcus faecalis [21] = assay: Antimicrobial activity against linezolid-resistant Enterococcus faecalis 3128 harboring G2576U mutation in peptidyl transferase centre by broth microdilution method; outline: as §1
Enterococcus faecalis [22] = assay: Antimicrobial activity against linezolid-resistant Enterococcus faecalis 3124 harboring G2576U mutation in peptidyl transferase centre by broth microdilution method; outline: as §1
Staphylococcus aureus [23] = assay: Antimicrobial activity against […] 29213 by broth microdilution method; outline: as §1
Enterococcus faecalis [24] = assay: Antimicrobial activity against linezolid-resistant Enterococcus faecalis 1172 harboring G2576U mutation in peptidyl transferase centre by broth microdilution method; outline: as §1
Enterococcus faecalis [25] = assay: Antimicrobial activity against linezolid-resistant Enterococcus faecalis 411 harboring G2576U mutation in peptidyl transferase centre by broth microdilution method; outline: as §1

| Structure (SMILES) | MIC (Mammaliicoccus sciuri) [µg/mL] | MIC (Enterococcus faecalis [1]) [µg/mL] | MIC (Staphylococcus hominis) [µg/mL] | MIC (Staphylococcus aureus [2]) [µg/mL] | MIC50 (Enterococcus faecalis [3]) [µg/mL] | MIC90 (Enterococcus faecalis [3]) [µg/mL] | MIC (Staphylococcus aureus [4]) [µg/mL] | MIC (Staphylococcus aureus [5]) [µg/mL] | MIC50 (Staphylococcus aureus [6]) [µg/mL] | MIC (Staphylococcus aureus [10]) [µg/mL] | MIC (Enterococcus faecium [12]) [µg/mL] | MIC (Staphylococcus aureus [13]) [µg/mL] | MIC (Staphylococcus aureus [14]) [µg/mL] | MIC (Staphylococcus aureus [16]) [µg/mL] | MIC (Staphylococcus aureus [17]) [µg/mL] | MIC (Enterococcus faecalis [19]) [µg/mL] | MIC (Enterococcus faecalis [20]) [µg/mL] | MIC (Staphylococcus aureus [23]) [µg/mL] | MIC (Enterococcus faecalis [24]) [µg/mL] | MIC (Enterococcus faecalis [25]) [µg/mL] | other results |
| --- | --- | --- | --- | --- | --- | --- | --- | --- | --- | --- | --- | --- | --- | --- | --- | --- | --- | --- | --- | --- | --- |
| CC(=O)NC[C@H]1CN(c2ccc(N3CCOCC3)c(F)c2)C(=O)O1 [LINEZOLID] | 16 (≈ 47.4 µM) | 32 (≈ 94.9 µM) | 16 (≈ 47.4 µM) | 16 (≈ 47.4 µM) | 32 (≈ 94.9 µM) | 32 (≈ 94.9 µM) | 32 (≈ 94.9 µM) | 32 (≈ 94.9 µM) | 2 (≈ 5.93 µM) | 8 (≈ 23.7 µM) | 16 (≈ 47.4 µM) | > 32 | 8 (≈ 23.7 µM) | 32 (≈ 94.9 µM) | 16 (≈ 47.4 µM) | 32 (≈ 94.9 µM) | – | – | – | – | MIC90 (Staphylococcus aureus [6]): 16 µg/mL (≈ 47.4 µM); MIC50 [7]: 32 µg/mL (≈ 94.9 µM); MIC90 [7]: > 128 µg/mL; MIC50 (Enterococcus faecium [8]): 32 µg/mL (≈ 94.9 µM); MIC90 (Enterococcus faecium [8]): 64 µg/mL (≈ 190 µM); MIC (Staphylococcus aureus [9]): 64 µg/mL (≈ 190 µM); MIC (Staphylococcus aureus [11]): 64 µg/mL (≈ 190 µM); MIC (Staphylococcus aureus [15]): 32 µg/mL (≈ 94.9 µM); MIC (Staphylococcus aureus [18]): 64 µg/mL (≈ 190 µM) |
| Cc1onc(-c2ccccc2)c1C(=O)N[C@@H]1C(=O)N2[C@@H]1SC(C)(C)[C@@H]2C(=O)O [OXACILLIN] | – | 16 (≈ 39.9 µM) | – | > 32 | – | – | 0.12 (≈ 0.299 µM) | > 2 | – | > 2 | > 32 | < 0.03 | 32 (≈ 79.7 µM) | 32 (≈ 79.7 µM) | > 32 | > 32 | 16 (≈ 39.9 µM) | 0.12 (≈ 0.299 µM) | 32 (≈ 79.7 µM) | > 32 | MIC (Enterococcus faecalis [21]): 2 µg/mL (≈ 4.98 µM); MIC (Enterococcus faecalis [22]): 8 µg/mL (≈ 19.9 µM) |
| CC1(C)S[C@@H]2[C@H](NC(=O)Cc3ccccc3)C(=O)N2[C@H]1C(=O)O [PENICILLIN G] | – | 1 (≈ 2.99 µM) | – | 16 (≈ 47.8 µM) | – | – | 1 (≈ 2.99 µM) | – | – | – | – | 0.25 (≈ 0.748 µM) | 16 (≈ 47.8 µM) | 32 (≈ 95.7 µM) | – | 4 (≈ 12 µM) | 2 (≈ 5.98 µM) | 1 (≈ 2.99 µM) | 4 (≈ 12 µM) | 4 (≈ 12 µM) | – |
| Cn1nnc(-c2ccc(-c3ccc(N4C[C@H](CO)OC4=O)cc3F)cn2)n1 [TEDIZOLID] | 2 (≈ 5.4 µM) | – | 2 (≈ 5.4 µM) | 2 (≈ 5.4 µM) | 4 (≈ 10.8 µM) | 4 (≈ 10.8 µM) | 8 (≈ 21.6 µM) | 1 (≈ 2.7 µM) | 0.25 (≈ 0.675 µM) | 0.5 (≈ 1.35 µM) | 2 (≈ 5.4 µM) | 16 (≈ 43.2 µM) | 1 (≈ 2.7 µM) | 4 (≈ 10.8 µM) | 1 (≈ 2.7 µM) | – | 2 (≈ 5.4 µM) | 1 (≈ 2.7 µM) | – | 2 (≈ 5.4 µM) | MIC90 (Staphylococcus aureus [6]): 2 µg/mL (≈ 5.4 µM); MIC50 [7]: 4 µg/mL (≈ 10.8 µM); MIC90 [7]: 8 µg/mL (≈ 21.6 µM); MIC50 (Enterococcus faecium [8]): 2 µg/mL (≈ 5.4 µM); MIC90 (Enterococcus faecium [8]): 4 µg/mL (≈ 10.8 µM); MIC (Staphylococcus aureus [9]): 4 µg/mL (≈ 10.8 µM); MIC (Staphylococcus aureus [11]): 8 µg/mL (≈ 21.6 µM); MIC (Staphylococcus aureus [15]): 2 µg/mL (≈ 5.4 µM); MIC (Staphylococcus aureus [18]): 4 µg/mL (≈ 10.8 µM) |
| CN[C@H](CC(C)C)C(=O)N[C@H]1C(=O)N[C@@H](CC(N)=O)C(=O)N[C@H]2C(=O)N[C@H]3C(=O)N[C@H](C(=O)N[C@H](C(=O)O)c4cc(O)cc(O)c4-c4cc3ccc4O)[C@H](O)c3ccc(c(Cl)c3)Oc3cc2cc(c3O[C@@H]2O[C@H](CO)[C@@H](O)[C@H](O)[C@H]2O[C@H]2C[C@](C)(N)[C@H](O)[C@H](C)O2)Oc2ccc(cc2Cl)[C@H]1O [VANCOMYCIN] | – | 32 (≈ 22.1 µM) | – | – | – | – | – | – | – | – | > 32 | – | – | – | – | 1 (≈ 0.69 µM) | 1 (≈ 0.69 µM) | – | > 32 | 1 (≈ 0.69 µM) | MIC (Enterococcus faecalis [21]): > 32 µg/mL; MIC (Enterococcus faecalis [22]): > 32 µg/mL |
